Pemphigus Ab inh – inhibitors of pemphigus antibody binding to DSG3, primary screen, biochemical, bead-based, flow cytometry, scFv-GFP | Desmoglein-3 (Homo sapiens), P32926 | DSG3-coupled beads, scFv-anti-DSG3-GFP binding; stronger effect = lower value | binding (percent of control), % at 10 µM | 310,000 tested, 0.48% active | AID 588358, 2011;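 active = binding more than 3 SD below its plate's average and above zero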;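 also: hits lower antibody fragment binding to DSG3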
MCL1-BIM inh – inhibitors of MCL1 binding to BIM-BH3, primary screen, biochemical, fluorescence polarization. Induced myeloid leukemia cell differentiation protein Mcl-1 (Homo sapiens), Q07820. GST-MCL1 / FITC-Bim-BH3 fluorescence polarization. inhibition, % at 10.9 µM. 320,000 tested, 0.68% active. AID 2057, 2009;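 active = inhibition above the mean inhibition of all tested compounds plus 3 SD, set per campaign, cut at about 40% in these data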;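 also: 0% = DMSO wells and 100% = unlabeled Bim-BH3 peptide control; higher means more loss of mP so more displacement of Bim peptide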
Target sequence (Q07820 whole entry, looked up): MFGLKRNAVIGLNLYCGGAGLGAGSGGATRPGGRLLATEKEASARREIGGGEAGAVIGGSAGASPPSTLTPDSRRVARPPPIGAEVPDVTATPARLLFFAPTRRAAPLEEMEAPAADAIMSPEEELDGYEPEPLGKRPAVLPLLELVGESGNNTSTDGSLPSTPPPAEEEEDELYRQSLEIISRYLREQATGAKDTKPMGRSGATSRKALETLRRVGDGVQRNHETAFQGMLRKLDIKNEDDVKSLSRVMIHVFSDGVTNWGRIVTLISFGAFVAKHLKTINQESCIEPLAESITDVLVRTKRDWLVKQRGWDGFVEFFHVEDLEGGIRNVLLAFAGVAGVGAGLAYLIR
T cell HTS – modulators of CD8 T cell-vesicle binding, primary screen, mouse 2C CD8+ T cells, flow cytometry. 2C CD8+ T cell-vesicle binding; stronger effect = lower value. response (vesicle binding), % at 7 µM. 330,000 tested, 0.068% active;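 active = response, share of CD8 T cells binding vesicles, and their 90th percentile fluorescence all below set limits, cut at about 80% in these data, passing the limit was not always enough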;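 also: values below 100% mean blocked vesicle binding to the CD8+ T cells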
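Assay system – 2C mouse CD8+ T cells · Also added – QL9-loaded Drosophila micro-vesicles · Timing – Cell–vesicle co-incubation 1.5 h at 37 °C, staining 20 min on ice · Signal – flow cytometry of vesicle-bound cells · Measure – percent CD8+ FL2 mean versus row control · Controls – Peptide-free naked vesicles (low) and QL9 vesicles with 0.7% DMSO vehicle (high)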
Mcl-1 Bim block – inhibitors of Bim peptide binding to Mcl-1, primary screen, biochemical, bead-based flow cytometry, multiplex | Induced myeloid leukemia cell differentiation protein Mcl-1 (Homo sapiens), Q07820 | Bim peptide-Mcl-1 binding | inhibition, % at 10 µM | 190,000 tested, 0.1% active | AID 1009, 2008; in the data active = inhibition above about 40%;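 also: 0% = no compound tracer wells and 100% = peptide blocker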
Mcl1 Noxa PPI – Mcl-1/Noxa binding inhibitors, primary screen, biochemical, TR-FRET, 1536-well; inhibition, % at 21.7 µM; 220,000 tested, 1.5% active; Induced myeloid leukemia cell differentiation protein Mcl-1 (Homo sapiens), Q07820; AID 1022, 2008; TR-FRET Mcl-1/Noxa peptide binding, 2 h;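 active = compounds that cut the protein-peptide binding signal by more than 50% relative to plate controls in a single-dose test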;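 also: His-tagged Mcl-1 with rhodamine Noxa BH3 peptide and terbium anti-His antibody; 0% = Mcl-1 plus Noxa peptide wells and 100% = peptide-only wells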
Mcl1-Bid inh – Mcl-1/Bid binding inhibitors, primary screen, biochemical, TR-FRET, 1536-well; AID 1021, 2008; inhibition, % at 21.7 µM; 220,000 tested, 0.97% active; TR-FRET Mcl-1/Bid-Dy647 peptide binding;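 active = compounds that cut the binding signal by more than half at the single screening dose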;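 also: His-tagged Mcl-1 with europium anti-His antibody binding Bid BH3 peptide; 0% = Mcl-1 plus peptide wells and 100% = peptide-only wells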
Active calls of the source: *; i = inactive; x = not tested or not shown; ! = not confirmed by another sample. Compounds with a hit are over-represented: about 2.3% of the library has one in this group of screens.

SMILES	Pemphigus Ab inh	MCL1-BIM inh	T cell HTS	Mcl-1 Bim block	Mcl1 Noxa PPI	Mcl1-Bid inh
O=C1Nc2ccccc2C1(O)c1ccccc1O (centres undefined)	107	5	286	x	x	x
CC(C)CN1CCN(CCCOC(=O)Nc2cccc3ccccc23)CC1C (centres undefined)	119	x	x	x	x	x
O=C(COc1cccc2c1CCN(Cc1ccc(Br)cc1)C2=O)N1CCOCC1	98	0	261	-2	22	-5
CC1=NN(c2ccccc2)C(=O)/C1=C/C=C/c1ccccc1	105	9	178	-2	3	-10
Cc1ccc(-c2csc(Nc3ccc(S(N)(=O)=O)cc3)n2)o1	101	6	242	6	64*	-43
CCn1c(SCC(=O)Nc2ccc(-c3nc4ccc(C)cc4s3)cc2)nnc1-c1ccccc1	x	-1	468	-5	66*	66*
O=C(COC(=O)c1ccccc1O)Nc1ncc(Cl)cc1Cl	73	40*	406	0	44	-73
O=C(CSc1ccc(-c2ccc(F)cc2)nn1)N1CCOCC1	100	1	301	0	-8	-13
N#CCSc1ccccc1NC(=O)COc1ccc(-c2nnco2)cc1	122	-20	313	x	x	x
CC(O)(CC(=O)O)CC(=O)O	x	1	306	x	x	x
CCN1CCc2c(OCc3ccc(C(=O)OC)o3)cccc2C1=O	x	3	903	-1	14	92*
CC(=O)N1CC2(CC(c3ccccc3C(F)(F)F)=NO2)CN1c1ccc(Cl)cc1 (centres undefined)	100	x	x	x	x	x
NC(=NC(=O)c1ccc(Cl)cc1)N1N=CCC1c1ccccc1 (centres undefined)	-11*	-7	113	0	11	-4
O=C1CSC(c2ccncc2)N1Cc1ccccc1 (centres undefined)	101	4	685	0	22	93*
O=S(=O)(c1cc(F)ccc1F)N1CCN2CCCC2C1 (centres undefined)	111	7	789	x	x	x
CN(C)/C=C\C(=C/C(=O)C(F)(F)F)Nc1ccccc1Oc1ccccc1	97	-11	144	0	67*	-12
CCOC(=O)c1sc(NC(=O)CSc2nc(C)cc(C)c2C#N)c(C#N)c1C	96	1	250	0	-60	66*
CCOC(=O)c1sc(NC(=O)c2ccncc2)c(C#N)c1C	94	9	192	7	54*	8
CN(C)c1ccc(NC(=O)c2ccc([N+](=O)[O-])cc2Cl)cc1	88	6	129	-4	74*	-19
CS(=O)(=O)N1CCCCC1CCN1CCCCC1 (centres undefined)	90	x	x	x	x	x
CC(=O)OCC(=O)Nc1cc(S(=O)(=O)N2CCCCCC2)ccc1Cl	71*	-3	141	0	8	-6
CCOC(=O)C1=C(COC(=O)CCOc2cc(C)ccc2C)NC(=O)NC1C (centres undefined)	90	10	253	x	x	x
COCCn1c(-c2ccc(-c3ccc([N+](=O)[O-])cc3Br)o2)nc2c1c(=O)[nH]c(=O)n2CC(C)C	78*	-31	209	6	14	-3
CCSc1ccccc1C(=O)NCc1ccc(S(N)(=O)=O)cc1	97	12	453	-3	53*	-5
CS(=O)(=O)N(CC(=O)N1CCCC1)Cc1ccc(F)cc1	120	5	676	x	x	x
SMILES	Pemphigus Ab inh	MCL1-BIM inh	T cell HTS	Mcl-1 Bim block	Mcl1 Noxa PPI	Mcl1-Bid inh
CN(C)S(=O)(=O)c1ccc(Nc2ccc(-c3ccc4c(c3)OCCO4)nn2)cc1	69*	3	636	1	15	46
Cc1c(C(=O)N/N=C/c2ccc(O)c(Br)c2)sc(N)c1C#N	99	-51	732	6	72*	-24
O=C(CNc1cccc(F)c1)N1CCc2ccccc2C1	91	3	440	x	x	x
Cc1ccc(-c2nc(N3CCOCC3)sc2C(=O)N2CCOCC2)cc1	x	1	354	-3	0	-16
CC(C)Oc1ccc2c(=O)c(-c3ccccc3)coc2c1	116	10	498	-3	44	64*!
OC(COCc1ccc2c(c1)OCO2)CN1CCN(Cc2ccccc2)CC1 (centres undefined)	105	1	86	-3	23	52*
COc1ccc(NC(=O)CSc2nc(SC)ns2)cc1	102	-1	189	x	x	x
COCCN1C(=O)/C(=C/c2ccc(OCc3ccc(C(=O)O)cc3)c(OC)c2)SC1=Nc1ccccc1	101	16	288	-1	64*	-57
Cc1c2cccn2cc[n+]1C	119	-17	78*	-2	15	-1
CCOC(=O)C1=C2NC(=O)c3ccccc3N2C(=O)C1	96	43*	302	-1	-1	-29
O=C(Nc1ccc(Br)cc1)c1ccc(N2C(=O)C3CC=CCC3C2=O)cc1 (centres undefined)	98	7	640	0	59*	-33
Cc1ccccc1Nc1nc(-c2sc(NC(=O)c3cccc(Cl)c3)nc2C)cs1	x	-2	157	0	37	-25
COc1cc2c(-c3ccc(O)cc3)nc3c(c(C)nn3-c3ccccc3)c2cc1OC	110	-2	394	0	80*	61*
O=C1c2cccc(NCCNCCO)c2C(=O)c2cccc(NCCNCCO)c21	98	x	x	x	x	x
COc1ccc(NC(=O)c2ccccc2NC(=O)COc2ccccc2)cc1	99	1	218	4	-70	53*
O=C(Nc1ccc2oc(=O)ccc2c1)c1ccc(-c2ccc(Cl)cc2)o1	x	2	199	-7	-15	56*
COc1ccc(C(CNS(=O)(=O)c2cccc(F)c2)N2CCCC2)cc1 (centres undefined)	101	x	428	x	x	x
C=CCOc1c(/C=N\NC(N)=O)cccc1OC	110	-2	402	x	3	-12
O=[N+]([O-])c1cc(Br)c(O)c(/C=N/Nc2nnnn2-c2cccc3ccccc23)c1	96	19	574	-1	34	66*
Oc1cccc(Nc2nc(NCC3CCCO3)c3ccccc3n2)c1 (centres undefined)	101	5	246	0	58*	9
CCCCC(=O)Nc1ccc(C(=O)N2CCC(C(=O)OCC)CC2)cc1	88	5	578	64*	17	-6
CC(C)N(C(=O)[C@H]1C[C@H](CC(=O)NCCCn2ccnc2)C(=O)N2CCc3c([nH]c4ccc(Cl)cc34)[C@]12C)C(C)C	94	x	x	x	x	x
Cc1ccc(NC(=O)COC(=O)CCc2c(C)nc3ncnn3c2C)cc1C	116	x	908	x	x	x
CCOC(=O)CCC(=O)NCc1ccc2c(c1)cc(C)n2C	99	44*	462	2	6	-32

Compound activity as filed in PubChem.
